Results: ChEMBL document CHEMBL2021879, “Novel pyrrolopyrimidine analogues as potent dipeptidyl peptidase IV inhibitors based on pharmacokinetic property-driven optimization” (Eur J Med Chem, 2012)
The source made the active and inactive calls. The rule behind the calls is not given here.

Experiments:
[1] = Oral bioavailability in Sprague-Dawley rat at 20 to 25 mg/kg administered as single dose; assay type: ADME, organism-based; details: in vivo
[2] = Metabolic stability in rat liver microsomes assessed as compound remaining at 1 uM after 30 mins by LC-MS/MS; assay type: ADME, Microsome; details: read-out: Stability
[3] = Metabolic stability in rat liver microsomes assessed as compound turnover at 1 uM after 30 mins by LC-MS/MS; assay type: ADME, Microsome; details: read-out: Drug metabolism
Summary of the method: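 Pooled rat liver microsomes, 30 min incubation; read-out is percent compound turnover (hepatic first-pass effect); mean of at least three independent determinations.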

[4] = system: Mus musculus; assay: Reduction of glucose excursions in C57Bl/6j lean mouse at 3 mg/kg, po measured after 45 mins by oral glucose tolerance test; assay type: functional, organism-based; set-up: dose 3 mg/kg
Summary of the method: (§1)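 OGTT after oral treatment: C57BL/6j lean mice at 3 mg/kg, and ob/ob mice at 1, 3 and 10 mg/kg. Blood glucose followed over the glucose challenge; excursion expressed as AUC₀₋₁₂₀ change rate (percent inhibition).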

[5] = Efflux ratio of apparent permeability from apical to basolateral side to basolateral to apical side in human Caco2 cells at 10 uM after 60 mins by LC-MS/MS analysis; details: Caco-2
[6] = Apparent permeability from basolateral to apical side in human Caco2 cells at 10 uM after 60 mins by LC-MS/MS analysis; details: Caco-2
[7] = Apparent permeability from apical to basolateral side in human Caco2 cells at 10 uM after 60 mins by LC-MS/MS analysis; details: Caco-2
[8] = biological target: Dipeptidyl peptidase 4 (Homo sapiens, UniProt P27487); assay: Inhibition of human DPP4 after 10 mins
[9] = biological target: Dipeptidyl peptidase 8 (Homo sapiens, UniProt Q6V1X1); assay: Inhibition of DPP8
[10] = biological target: Dipeptidyl peptidase 9 (Homo sapiens, UniProt Q86TI2); assay: Inhibition of DPP9
[11] = Half life in Sprague-Dawley rat at 20 to 25 mg/kg, po and […], iv administered as single dose; assay type: ADME, organism-based; set-up: dose 20-25 mg/kg, route oral; details: in vivo
[12] = system: Mus musculus; assay: Reduction of glucose excursions in ob/ob type 2 diabetes mouse model at 1 mg/kg, po measured after 45 mins by oral glucose tolerance test; assay type: functional; details: 0.75 h; summary of the method: as §1
[13] = system: Mus musculus; assay: Reduction of glucose excursions in ob/ob type 2 diabetes mouse model at 3 mg/kg, po measured after 45 mins by oral glucose tolerance test; assay type: functional; details: 0.75 h; summary of the method: as §1
[14] = system: Mus musculus; assay: Reduction of glucose excursions in ob/ob type 2 diabetes mouse model at 10 mg/kg, po measured after 45 mins by oral glucose tolerance test; assay type: functional; details: 0.75 h; summary of the method: as §1
[15] = biological target: Voltage-gated inwardly rectifying potassium channel KCNH2 (Homo sapiens, UniProt Q12809)
Chain of Voltage-gated inwardly rectifying potassium channel KCNH2 (Q12809 whole entry): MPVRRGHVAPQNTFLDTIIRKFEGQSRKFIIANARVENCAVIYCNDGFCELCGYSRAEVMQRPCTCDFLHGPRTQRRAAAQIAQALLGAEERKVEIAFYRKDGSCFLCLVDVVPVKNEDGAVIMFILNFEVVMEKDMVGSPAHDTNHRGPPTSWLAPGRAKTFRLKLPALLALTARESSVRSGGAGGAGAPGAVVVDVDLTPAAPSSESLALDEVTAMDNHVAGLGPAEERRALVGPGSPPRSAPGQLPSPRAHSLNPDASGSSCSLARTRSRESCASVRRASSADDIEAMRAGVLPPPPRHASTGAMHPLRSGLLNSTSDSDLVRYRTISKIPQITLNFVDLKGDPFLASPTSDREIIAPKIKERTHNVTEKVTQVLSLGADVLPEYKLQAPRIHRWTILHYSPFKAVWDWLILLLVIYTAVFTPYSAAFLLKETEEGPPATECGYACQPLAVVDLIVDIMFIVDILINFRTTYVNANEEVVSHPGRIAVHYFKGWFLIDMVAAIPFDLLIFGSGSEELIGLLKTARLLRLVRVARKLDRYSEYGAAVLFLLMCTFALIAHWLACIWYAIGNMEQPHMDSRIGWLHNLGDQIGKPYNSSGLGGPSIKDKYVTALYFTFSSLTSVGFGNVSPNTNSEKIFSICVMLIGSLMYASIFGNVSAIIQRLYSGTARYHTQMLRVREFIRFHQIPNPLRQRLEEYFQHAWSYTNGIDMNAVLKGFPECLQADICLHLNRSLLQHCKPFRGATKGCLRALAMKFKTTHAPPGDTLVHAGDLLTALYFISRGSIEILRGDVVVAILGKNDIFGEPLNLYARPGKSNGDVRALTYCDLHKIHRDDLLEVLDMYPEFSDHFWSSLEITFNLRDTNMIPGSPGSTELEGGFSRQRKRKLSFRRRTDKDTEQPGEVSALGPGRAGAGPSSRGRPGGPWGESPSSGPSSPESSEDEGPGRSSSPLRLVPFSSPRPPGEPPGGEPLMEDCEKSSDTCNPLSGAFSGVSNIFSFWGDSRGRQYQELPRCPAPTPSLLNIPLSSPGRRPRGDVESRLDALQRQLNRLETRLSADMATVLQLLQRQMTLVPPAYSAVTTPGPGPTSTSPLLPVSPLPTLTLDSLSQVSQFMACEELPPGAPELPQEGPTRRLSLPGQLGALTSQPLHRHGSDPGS

Chain of Dipeptidyl peptidase 4 (P27487 whole entry): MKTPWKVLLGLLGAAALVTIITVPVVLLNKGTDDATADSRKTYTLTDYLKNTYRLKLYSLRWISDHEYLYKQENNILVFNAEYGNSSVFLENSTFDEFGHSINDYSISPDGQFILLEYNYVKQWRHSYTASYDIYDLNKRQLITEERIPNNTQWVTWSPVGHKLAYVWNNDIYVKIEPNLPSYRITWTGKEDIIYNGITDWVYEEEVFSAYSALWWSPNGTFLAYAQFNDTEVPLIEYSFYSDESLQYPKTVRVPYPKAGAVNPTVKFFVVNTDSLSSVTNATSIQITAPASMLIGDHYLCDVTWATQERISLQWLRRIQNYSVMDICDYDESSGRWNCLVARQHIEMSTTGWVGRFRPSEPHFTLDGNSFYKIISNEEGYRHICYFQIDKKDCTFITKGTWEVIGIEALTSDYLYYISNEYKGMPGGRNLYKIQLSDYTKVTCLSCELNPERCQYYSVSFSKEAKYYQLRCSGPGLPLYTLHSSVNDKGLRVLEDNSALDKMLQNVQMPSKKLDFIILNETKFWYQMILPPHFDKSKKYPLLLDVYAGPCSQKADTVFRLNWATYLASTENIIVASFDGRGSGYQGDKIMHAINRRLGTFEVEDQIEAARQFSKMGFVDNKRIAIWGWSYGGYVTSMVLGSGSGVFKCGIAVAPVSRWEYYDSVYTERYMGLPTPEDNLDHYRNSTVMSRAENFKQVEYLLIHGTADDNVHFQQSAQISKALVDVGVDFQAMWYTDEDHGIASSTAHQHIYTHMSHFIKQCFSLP
Chain of Dipeptidyl peptidase 9 (Q86TI2 whole entry): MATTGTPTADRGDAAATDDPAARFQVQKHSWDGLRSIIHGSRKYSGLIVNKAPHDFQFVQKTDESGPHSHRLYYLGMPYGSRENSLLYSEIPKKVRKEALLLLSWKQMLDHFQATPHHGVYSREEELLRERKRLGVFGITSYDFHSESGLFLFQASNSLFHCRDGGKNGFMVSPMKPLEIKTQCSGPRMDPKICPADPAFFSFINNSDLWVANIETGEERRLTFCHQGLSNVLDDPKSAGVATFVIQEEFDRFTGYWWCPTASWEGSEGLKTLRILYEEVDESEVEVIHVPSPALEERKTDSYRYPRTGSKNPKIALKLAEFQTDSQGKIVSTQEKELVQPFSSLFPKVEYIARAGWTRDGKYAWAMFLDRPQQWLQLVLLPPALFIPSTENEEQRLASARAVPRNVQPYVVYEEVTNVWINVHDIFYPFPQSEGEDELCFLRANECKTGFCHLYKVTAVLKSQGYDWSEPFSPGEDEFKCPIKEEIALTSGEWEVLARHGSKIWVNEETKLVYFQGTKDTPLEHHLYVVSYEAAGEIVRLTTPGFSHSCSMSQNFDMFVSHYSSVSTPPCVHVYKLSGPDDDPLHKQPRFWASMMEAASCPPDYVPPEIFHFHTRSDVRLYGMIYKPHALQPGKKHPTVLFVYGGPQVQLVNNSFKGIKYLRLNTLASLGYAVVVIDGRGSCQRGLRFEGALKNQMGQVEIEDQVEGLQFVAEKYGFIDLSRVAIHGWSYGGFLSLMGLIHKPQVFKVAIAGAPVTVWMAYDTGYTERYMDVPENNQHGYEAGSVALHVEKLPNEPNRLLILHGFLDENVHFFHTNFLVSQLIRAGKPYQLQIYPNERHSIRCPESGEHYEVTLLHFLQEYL
Chain of Dipeptidyl peptidase 8 (Q6V1X1 whole entry): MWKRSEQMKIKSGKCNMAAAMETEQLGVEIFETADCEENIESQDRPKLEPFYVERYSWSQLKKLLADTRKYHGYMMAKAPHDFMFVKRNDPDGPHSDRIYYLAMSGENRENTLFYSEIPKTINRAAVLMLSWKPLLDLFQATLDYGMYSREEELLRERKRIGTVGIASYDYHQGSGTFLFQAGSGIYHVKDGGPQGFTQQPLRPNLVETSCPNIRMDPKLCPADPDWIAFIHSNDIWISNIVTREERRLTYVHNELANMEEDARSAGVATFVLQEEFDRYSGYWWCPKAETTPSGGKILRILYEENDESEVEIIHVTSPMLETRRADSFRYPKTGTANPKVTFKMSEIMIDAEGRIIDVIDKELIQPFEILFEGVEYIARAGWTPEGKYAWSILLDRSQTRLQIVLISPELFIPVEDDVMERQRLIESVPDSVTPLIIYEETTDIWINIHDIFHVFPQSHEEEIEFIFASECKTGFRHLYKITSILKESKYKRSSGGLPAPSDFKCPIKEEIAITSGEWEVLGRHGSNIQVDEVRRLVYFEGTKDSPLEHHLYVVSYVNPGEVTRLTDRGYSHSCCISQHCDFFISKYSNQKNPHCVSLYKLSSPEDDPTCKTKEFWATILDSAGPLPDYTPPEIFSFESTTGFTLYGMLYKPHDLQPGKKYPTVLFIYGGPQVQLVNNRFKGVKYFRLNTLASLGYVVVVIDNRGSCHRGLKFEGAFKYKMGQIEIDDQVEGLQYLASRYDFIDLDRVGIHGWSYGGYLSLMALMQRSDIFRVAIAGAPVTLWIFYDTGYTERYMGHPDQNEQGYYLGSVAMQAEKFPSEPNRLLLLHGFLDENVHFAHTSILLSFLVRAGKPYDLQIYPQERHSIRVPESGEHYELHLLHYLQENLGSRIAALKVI

SMILES | remaining at 0.5 h, 1 µM [2] [%] | efflux ratio at 1 h, 10 µM [5] | Papp B→A at 1 h, 10 µM [6] [×10⁻⁶ cm/s] | Papp A→B at 1 h, 10 µM [7] [×10⁻⁶ cm/s] | further results
N#Cc1ccccc1Cn1c(N2CCC[C@@H](N)C2)nc2ccsc2c1=O | 6.6 |  |  |  | bioavailability [1]: 23.3%; metabolised at 0.5 h, 1 µM [3]: 93%; inhibition [4]: Active
N#Cc1ccccc1Cn1c(N2CCC[C@@H](N)C2)nc2[nH]c(-c3ccc(F)cc3)cc2c1=O |  | 45.3 | 26.6 | 0.59 | 
N#Cc1ccccc1Cn1c(N2CCC[C@@H](N)C2)nc2[nH]c(Br)cc2c1=O | 71.9 |  | 11.4 | 5.48 | IC50 [8]: 0.00264 µM; IC50 [9]: > 25 µM; IC50 [10]: > 25 µM
N#Cc1ccccc1Cn1c(N2CCC[C@@H](N)C2)nc2sccc2c1=O | 24.6 |  |  |  | 
Cc1csc2c(=O)n(Cc3ccccc3C#N)c(N3CCC[C@@H](N)C3)nc12 | 0 |  |  |  | 
Cn1ccc2c(=O)n(Cc3ccccc3C#N)c(N3CCC[C@@H](N)C3)nc21 |  | 13.3 | 24.6 | 1.84 | 
N#Cc1ccccc1Cn1c(N2CCC[C@@H](N)C2)nc2c(-c3ccsc3)c[nH]c2c1=O |  | 11.4 | 21.2 | 1.86 | 
Cn1c(=O)cc(N2CCC[C@@H](N)C2)n(Cc2ccccc2C#N)c1=O |  |  |  |  | inhibition [4]: Active
Cn1c(Br)c(Br)c2c(=O)n(Cc3ccccc3C#N)c(N3CCC[C@@H](N)C3)nc21 | 41 | 3.37 | 8.41 | 2.5 | 
N#Cc1ccccc1Cn1c(N2CCC[C@@H](N)C2)nc2c(Br)c[nH]c2c1=O | 78 |  | 18.4 | 2.81 | bioavailability [1]: 41%; IC50 [9]: > 10 µM; IC50 [10]: > 10 µM; half-life [11]: 2 h; inhibition [4]: Active; inhibition in vivo at 1 mg/kg [12]: 27.9%; inhibition in vivo at 3 mg/kg [13]: 51.9%; inhibition in vivo at 10 mg/kg [14]: 72.7%; IC50 [15]: > 300 µM
Cc1cc2c(=O)n(Cc3ccccc3C#N)c(N3CCC[C@@H](N)C3)nc2[nH]1 | 91.4 |  | 9.36 | 4.36 | IC50 [8]: 0.0138 µM; IC50 [9]: > 25 µM; IC50 [10]: > 25 µM
N#Cc1ccccc1Cn1c(N2CCC[C@@H](N)C2)nc2[nH]ccc2c1=O | 65.1 |  |  |  | bioavailability [1]: 5.7%
N#Cc1ccccc1Cn1c(N2CCC[C@@H](N)C2)nc2c(-c3cccnc3)c[nH]c2c1=O |  | 37.8 | 11.3 | 0.3 | 
N#Cc1ccccc1Cn1c(N2CCC[C@@H](N)C2)nc2c(-c3ccncc3)c[nH]c2c1=O | 28.1 | 2.51 | 10.3 | 4.13 | 
N#Cc1ccccc1Cn1c(N2CCC[C@@H](N)C2)nc2cc[nH]c2c1=O | 39.2 | 4.2 | 14.4 | 3.44 | 
Cc1csc2nc(N3CCC[C@@H](N)C3)n(Cc3ccccc3C#N)c(=O)c12 | 3.27 |  |  |  | 
N#Cc1ccccc1Cn1c(N2CCC[C@@H](N)C2)nc2[nH]c(-c3cccnc3)cc2c1=O | 73.8 |  | 6.01 | 2.55 | IC50 [8]: 0.00234 µM; IC50 [9]: > 10 µM; IC50 [10]: > 10 µM
N#Cc1ccccc1Cn1c(N2CCC[C@@H](N)C2)nc2scc(C(F)(F)F)c2c1=O | 4.6 |  |  |  | 
